From ChEMBL document CHEMBL3045178, “Metabolites from Aspergillus fumigatus, an endophytic fungus associated with Melia azedarach, and their antifungal, antifeedant, and toxic activities” (J Agric Food Chem, 2012) come the findings set out here.

≈ marks a conversion by molar mass, not a printed value.

In data set [1] the test system is Alternaria solani. Description: Antifungal activity against Alternaria solani at 28 degC after 48 hr microbroth dilution method. The class given is functional. The method, boiled down: (§1)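 Plant-pathogenic fungi isolated from infected plant organs. Fungi grown 18 h in PD medium at 28 ± 0.5 °C and 150 rpm, then diluted to about 1 × 10^6 CFU in PD medium. Compounds at 2 mg/mL DMSO stock, serially diluted in triplicate in PD medium in 96-well plates before the fungal suspension was added. DMSO served as negative control. After 48 h at 28 ± 0.5 °C, MIC taken as the lowest concentration with no visible growth.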
(In general: Dilution methods test growth across graded concentrations, often in twofold steps.)

The subject of data set [2] is Alternaria alternata. In words: Antifungal activity against Alternaria alternata at 28 degC after 48 hr microbroth dilution method. The class given is functional. A digest of the protocol:
as §1

Data set [3] deals with Colletotrichum gloeosporioides. In words: Antifungal activity against Colletotrichum gloeosporioides at 28 degC after 48 hr microbroth dilution method. Type of data set: functional. A digest of the protocol: as §1
Data set [4] has as its system Fusarium solani. Description: Antifungal activity against Fusarium solani at 28 degC after 48 hr microbroth dilution method. Type of data set: functional. A digest of the protocol:
as §1

The test system of data set [5] is Fusarium oxysporum f. sp. niveum. In words: Antifungal activity against Fusarium oxysporum f. sp. niveum at 28 degC after 48 hr microbroth dilution method. Type of data set: functional. A digest of the protocol: as §1
Data set [6] deals with Fusarium oxysporum f. sp. vasinfectum. In words: Antifungal activity against Fusarium oxysporum f. sp. vasinfectum at 28 degC after 48 hr microbroth dilution method. The class given is functional. The method, boiled down: as §1
In data set [7] the test system is Fusarium graminearum. In words: Antifungal activity against Fusarium graminearum at 28 degC after 48 hr microbroth dilution method. Type of data set: functional. A digest of the protocol: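 Microbroth dilution in PD medium. Fungi were grown 18 h at 28 ± 0.5 °C and 150 rpm, then diluted to about 1 × 10^6 CFU. Compounds (2 mg/mL DMSO stock) were serially diluted in triplicate and fungal suspension added. Incubated 48 h at 28 ± 0.5 °C. MIC was the lowest concentration with no visible growth. Controls: DMSO, carbendazim, hymexazol.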

Data set [8] in a line: Toxicity in Artemia salina (brine shrimp) […]. To be noted: in vivo. The class given is organism-based.
For data set [9], the system named is Mythimna separata. In words: Antifeedant activity against Mythimna separata (Oriental armyworm) larvae assessed as antifeedant index by area of the leaf consumed. The class given is functional. Further details: concentration or dose not given beside the values. A digest of the protocol: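 Positive control prepared at 10 mg/mL in acetone; leaves treated with acetone alone served as control. Ten treated leaves and 10 larvae per Petri dish lined with moistened filter paper. Held at 25 ± 2 °C, 12L:12D, 65−80% rh. Leaf area consumed recorded after 48 h. AFI = (C − T)/C × 100%, from control and treated areas consumed. Three repetitions.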

Data set [10] deals with Botrytis cinerea. In words: Antifungal activity against Botryotinia fuckeliana at 28 degC after 48 hr microbroth dilution method. The class given is functional. The method, boiled down: as §1

With `COc1ccc2c3c4n(c2c1)[C@H](C=C(C)C)OOC(C)(C)C[C@@H]4N1C(=O)[C@@H]2CCCN2C(=O)[C@]1(O)[C@H]3O` [VERRUCULOGEN], the MIC – broadly, the lowest concentration found to suppress growth – in data set [1] is 12.5 µg/mL (≈ 24.4 µM); in [2], 6.25 µg/mL (≈ 12.2 µM); in data set [3], 6.25 µg/mL (≈ 12.2 µM); in [4] it was 50 µg/mL (≈ 97.7 µM); in [5], 12.5 µg/mL (≈ 24.4 µM); in data set [6], 25 µg/mL (≈ 48.9 µM). In addition, the MIC in data set [7] and in data set [10] was 6.25 µg/mL (≈ 12.2 µM) throughout. In addition, the 50% lethal concentration (LC50) – broadly, the concentration lethal to half of the exposed cells or organisms – in data set [8] amounted to 15.8 µg/mL (≈ 30.9 µM). In addition, the AFI in data set [9] is recorded as 55%.
Turning to `C[C@@H]1N[C@H]2N(C1=O)c1ccccc1[C@@]2(O)C[C@@H]1C(=O)N[C@](C)(O)c2nc3ccccc3c(=O)n21` [3-HYDROXYFUMIQUINAZOLINE A], the MIC in data set [1] stood at 12.5 µg/mL (≈ 27.1 µM); in data set [2], 12.5 µg/mL (≈ 27.1 µM); in data set [3] it was 12.5 µg/mL (≈ 27.1 µM); in data set [4], 100 µg/mL (≈ 217 µM); in data set [5], 50 µg/mL (≈ 108 µM); in data set [6], 50 µg/mL (≈ 108 µM). Besides, the MIC in data set [7] and in data set [10] was 12.5 µg/mL (≈ 27.1 µM) each time. The LC50 in [8] was found to be 80.8 µg/mL (≈ 175 µM). Further, the AFI in data set [9] was 7.5%.
Turning to `C[C@@H]1N[C@H]2N(C1=O)c1ccccc1[C@@]2(O)C[C@@H]1C(=O)N[C@@H](C)c2nc3ccccc3c(=O)n21` [FUMIQUINAZOLINE A], the MIC stood at 12.5 µg/mL (≈ 28.1 µM) in [1]; 12.5 µg/mL (≈ 28.1 µM) in [2]; 12.5 µg/mL (≈ 28.1 µM) in data set [3]; 50 µg/mL (≈ 112 µM) in data set [4]; 25 µg/mL (≈ 56.1 µM) in data set [5]; 50 µg/mL (≈ 112 µM) in data set [6]. In addition, the MIC in data set [7] and in [10] was 12.5 µg/mL (≈ 28.1 µM) in each case. This compound also yielded a median lethal concentration (LC50) in data set [8] of 39.7 µg/mL (≈ 89.1 µM). Also, the AFI in [9] was determined as 45%.
